In article PMC2788151 (Journal of immunology (Baltimore, Md. : 1950), 2009):
Non-standard residues stand in square brackets, D forms with d. Residues, ends and D or L forms follow the SMILES beside them. No end group written: not given here. *: point of attachment. Biotin = O=C1N[C@H]2[C@H](CS[C@H]2CCCCC(=O)*)N1; pY = N[C@@H](Cc1ccc(OP(=O)(O)O)cc1)C(=O)O

What was measured:
[1] = biological target: T1, Recombinant human Dok2 PTB domain (amino acids 133–259) (Homo sapiens, UniProt O60496); type: binding
T1 sequence (O60496 133-259): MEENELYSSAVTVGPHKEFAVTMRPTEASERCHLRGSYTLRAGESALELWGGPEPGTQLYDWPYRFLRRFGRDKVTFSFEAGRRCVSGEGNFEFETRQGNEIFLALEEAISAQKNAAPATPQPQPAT
In short: (§1)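 On a BIAcore 3000, ~4000 RU streptavidin was amine-coupled to CM5 chips at 25°C, then 50–150 RU biotinylated human phosphotyrosine peptides (CD200R tail, singly or doubly phosphorylated) were captured. Increasing concentrations of monomeric recombinant soluble PTB domain were passed over at 37°C to reach equilibrium binding. Signal from non-phosphorylated-peptide or streptavidin-only flow cells was subtracted, and the data were fitted to hyperbolas.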

[2] = biological target: T2, Recombinant human Dok1 PTB domain (amino acids 140–268) (Homo sapiens, UniProt Q99704); type: binding
T2 sequence (Q99704 140-268): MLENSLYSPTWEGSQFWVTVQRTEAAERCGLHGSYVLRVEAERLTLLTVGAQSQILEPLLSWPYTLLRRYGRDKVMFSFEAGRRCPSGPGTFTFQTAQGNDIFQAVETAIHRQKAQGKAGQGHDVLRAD
In short: as §1

[3] = biological target: CD200R pY1,3 peptide (human); assay: SPR
CD200R pY1,3 peptide (human), sequence (Q8TD46 309-329): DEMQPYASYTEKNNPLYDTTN

[4] = biological target: CD200R pY3 peptide (human); assay: SPR
[5] = biological target: CD200R pY1,2 peptide (human); assay: SPR
[6] = biological target: CD200R pY1 peptide (human); assay: SPR
[7] = biological target: T3, Recombinant human Dok2 PTB domain (amino acids 133-259) (human, UniProt O60496 133-259); assay: SPR
T3 sequence (looked up): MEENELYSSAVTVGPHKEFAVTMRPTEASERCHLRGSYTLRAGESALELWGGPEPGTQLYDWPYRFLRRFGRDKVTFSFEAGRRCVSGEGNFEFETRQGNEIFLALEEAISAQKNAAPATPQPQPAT

[8] = biological target: T4, Recombinant human Dok1 PTB domain (amino acids 140-268) (human, UniProt Q99704 140-268); assay: SPR
T4 sequence (looked up): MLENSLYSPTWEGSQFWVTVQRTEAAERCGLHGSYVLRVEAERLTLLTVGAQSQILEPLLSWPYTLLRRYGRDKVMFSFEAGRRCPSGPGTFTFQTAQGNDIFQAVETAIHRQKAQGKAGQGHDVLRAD

Molecule: CSCC[C@H](NC(=O)[C@H](CCC(=O)O)NC(=O)[C@H](CC(=O)O)NC(=O)CCCC[C@@H]1SC[C@@H]2NC(=O)N[C@@H]21)C(=O)N[C@@H](CCC(N)=O)C(=O)N1CCC[C@H]1C(=O)N[C@@H](Cc1ccc(O)cc1)C(=O)N[C@@H](C)C(=O)N[C@@H](CO)C(=O)N[C@@H](Cc1ccc(O)cc1)C(=O)N[C@H](C(=O)N[C@@H](CCC(=O)O)C(=O)N[C@@H](CCCCN)C(=O)N[C@@H](CC(N)=O)C(=O)N[C@@H](CC(N)=O)C(=O)N1CCC[C@H]1C(=O)N[C@@H](CC(C)C)C(=O)N[C@@H](Cc1ccc(OP(=O)(O)O)cc1)C(=O)N[C@@H](CC(=O)O)C(=O)N[C@H](C(=O)N[C@H](C(=O)N[C@@H](CC(N)=O)C(=O)O)[C@@H](C)O)[C@@H](C)O)[C@@H](C)O [CD200R pY3] (Biotin-DEMQPYASYTEKNNPL[pY]DTTN-OH)
- Kd [1]: 1.4 µM
- Kd [2]: 7.3 µM

Molecule: CSCC[C@H](NC(=O)[C@H](CCC(=O)O)NC(=O)CCCC[C@@H]1SC[C@@H]2NC(=O)N[C@@H]21)C(=O)N[C@@H](Cc1ccccc1)C(=O)N[C@@H](CCC(=O)O)C(=O)N[C@@H](CC(N)=O)C(=O)N1CCC[C@H]1C(=O)N[C@@H](CC(C)C)C(=O)N[C@@H](Cc1ccc(OP(=O)(O)O)cc1)C(=O)NCC(=O)N[C@@H](CO)C(=O)N[C@@H](CC(C)C)C(=O)N[C@@H](CO)C(=O)N[C@@H](CO)C(=O)O [SHIP pY1022] (Biotin-EMFENPL[pY]GSLSS-OH)
- Kd [2]: 13 µM

Molecule: CSCC[C@H](NC(=O)[C@H](CCC(=O)O)NC(=O)[C@H](CC(=O)O)NC(=O)CCCC[C@@H]1SC[C@@H]2NC(=O)N[C@@H]21)C(=O)N[C@@H](CCC(N)=O)C(=O)N1CCC[C@H]1C(=O)N[C@@H](Cc1ccc(OP(=O)(O)O)cc1)C(=O)N[C@@H](C)C(=O)N[C@@H](CO)C(=O)N[C@@H](Cc1ccc(O)cc1)C(=O)N[C@H](C(=O)N[C@@H](CCC(=O)O)C(=O)N[C@@H](CCCCN)C(=O)N[C@@H](CC(N)=O)C(=O)N[C@@H](CC(N)=O)C(=O)N1CCC[C@H]1C(=O)N[C@@H](CC(C)C)C(=O)N[C@@H](Cc1ccc(O)cc1)C(=O)N[C@@H](CC(=O)O)C(=O)N[C@H](C(=O)N[C@H](C(=O)N[C@@H](CC(N)=O)C(=O)O)[C@@H](C)O)[C@@H](C)O)[C@@H](C)O [CD200R pY1] (Biotin-DEMQP[pY]ASYTEKNNPLYDTTN-OH)
- Kd [2]: 14 µM

Molecule: CSCC[C@H](NC(=O)[C@H](CCC(=O)O)NC(=O)[C@H](CC(=O)O)NC(=O)CCCC[C@@H]1SC[C@@H]2NC(=O)N[C@@H]21)C(=O)N[C@@H](CCC(N)=O)C(=O)N1CCC[C@H]1C(=O)N[C@@H](Cc1ccc(OP(=O)(O)O)cc1)C(=O)N[C@@H](C)C(=O)N[C@@H](CO)C(=O)N[C@@H](Cc1ccc(OP(=O)(O)O)cc1)C(=O)N[C@H](C(=O)N[C@@H](CCC(=O)O)C(=O)N[C@@H](CCCCN)C(=O)N[C@@H](CC(N)=O)C(=O)N[C@@H](CC(N)=O)C(=O)N1CCC[C@H]1C(=O)N[C@@H](CC(C)C)C(=O)N[C@@H](Cc1ccc(O)cc1)C(=O)N[C@@H](CC(=O)O)C(=O)N[C@H](C(=O)N[C@H](C(=O)N[C@@H](CC(N)=O)C(=O)O)[C@@H](C)O)[C@@H](C)O)[C@@H](C)O [CD200R pY1,2] (Biotin-DEMQP[pY]AS[pY]TEKNNPLYDTTN-OH)
- Kd [2]: 8.4 µM

Molecule: CSCC[C@H](NC(=O)[C@H](CCC(=O)O)NC(=O)[C@H](CC(=O)O)NC(=O)CCCC[C@@H]1SC[C@@H]2NC(=O)N[C@@H]21)C(=O)N[C@@H](CCC(N)=O)C(=O)N1CCC[C@H]1C(=O)N[C@@H](Cc1ccc(OP(=O)(O)O)cc1)C(=O)N[C@@H](C)C(=O)N[C@@H](CO)C(=O)N[C@@H](Cc1ccc(O)cc1)C(=O)N[C@H](C(=O)N[C@@H](CCC(=O)O)C(=O)N[C@@H](CCCCN)C(=O)N[C@@H](CC(N)=O)C(=O)N[C@@H](CC(N)=O)C(=O)N1CCC[C@H]1C(=O)N[C@@H](CC(C)C)C(=O)N[C@@H](Cc1ccc(OP(=O)(O)O)cc1)C(=O)N[C@@H](CC(=O)O)C(=O)N[C@H](C(=O)N[C@H](C(=O)N[C@@H](CC(N)=O)C(=O)O)[C@@H](C)O)[C@@H](C)O)[C@@H](C)O [CD200R pY1,3] (Biotin-DEMQP[pY]ASYTEKNNPL[pY]DTTN-OH)
- Kd [1]: 0.6 µM
- Kd [2]: 6.2 µM

Molecule: Recombinant human Dok2 PTB domain (amino acids 133-259) (from UniProt O60496 133-259) (domain or fragment)
- Kd [3]: 0.6 µM
- Kd [4]: 1.4 µM

Molecule: Recombinant human Dok1 PTB domain (amino acids 140-268) (from UniProt Q99704 140-268) (domain or fragment)
- Kd [3]: 6.2 µM
- Kd [5]: 8.4 µM
- Kd [4]: 7.3 µM
- Kd [6]: 14 µM

Molecule: CC[C@H](C)[C@H](NC(=O)[C@H](CCC(=O)O)NC(=O)[C@@H](NC(=O)CCCC[C@@H]1SC[C@@H]2NC(=O)N[C@@H]21)[C@@H](C)O)C(=O)N[C@H](C(=O)N[C@@H](CC(N)=O)C(=O)N1CCC[C@H]1C(=O)N[C@@H](CC(N)=O)C(=O)N[C@@H](Cc1ccc(OP(=O)(O)O)cc1)C(=O)N[C@@H](CCSC)C(=O)NCC(=O)N[C@H](C(=O)NCC(=O)N1CCC[C@H]1C(=O)O)C(C)C)[C@@H](C)CC [SHIP pY917] (Biotin-TEIINPN[pY]MGVGP-OH)
- Kd [2]: 13 µM

B1: SHIP pY917 peptide (peptide)
peptide: Biotin-TEIINPN[pY]MGVGP
- Kd [7]: > 30 µM

B2: Dok1 pY146 peptide (peptide)
peptide: Biotin-EMLENSL[pY]SPTW
- Kd [8]: 6.9 µM

B3: Dok2 pY139 peptide (peptide)
peptide: Biotin-CMEENEL[pY]SSAV
- Kd [8]: 3.3 µM
